In data set [1] the target is T1, Ubiquitin-conjugating enzyme E2 H (Homo sapiens) (UniProt P62256).
T1 sequence (whole entry): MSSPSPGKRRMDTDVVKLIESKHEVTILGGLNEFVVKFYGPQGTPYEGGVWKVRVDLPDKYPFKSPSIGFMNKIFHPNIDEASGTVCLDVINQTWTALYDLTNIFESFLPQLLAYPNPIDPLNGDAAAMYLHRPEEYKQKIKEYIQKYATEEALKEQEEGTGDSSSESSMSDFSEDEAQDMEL
As to the kind of experiment: Inhibition of UbcH2 (unknown origin) at 2.5 to 10 uM preincubated for 15 mins followed by E1, Ub and ATP addition measured after 40 mins by Western blot analysis. On the technique in general: A western blot detects proteins with antibodies after separation by electrophoresis.

In data set [2] the target is Ubiquitin-conjugating enzyme E2 D3 (Mus musculus) (UniProt P61079). As to the kind of experiment: Inhibition of UbcH5c in mouse b.End3 cells assessed as decrease in TNF-alpha-mediated IkB-alpha phosphorylation preincubated for 2 hrs followed by TNF-alpha stimulation for 20 mins by Western blot analysis. It counts as cell-based. A digest of the protocol: (§1)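 bEnd.3 cells (DMEM, 10% FBS) were pretreated with compound at 2.5, 5 or 10 µM for 2 h, then stimulated with 20 ng/mL TNF-α (15 min in the methods, 20 min in the legend). Lysates were run on 10% SDS-PAGE and immunoblotted for phospho-IκBα, IκBα, phospho-p65 and p65, with GAPDH as loading control.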
Chain of Ubiquitin-conjugating enzyme E2 D3 (Mus musculus) (P61079 whole entry, looked up): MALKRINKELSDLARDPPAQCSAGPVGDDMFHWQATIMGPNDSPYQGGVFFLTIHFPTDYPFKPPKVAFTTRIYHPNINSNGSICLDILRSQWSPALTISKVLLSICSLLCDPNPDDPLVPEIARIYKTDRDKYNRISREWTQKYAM

For data set [3] the target is unchanged. Put plainly: Inhibition of UbcH5c in mouse b.End3 cells assessed as decrease in TNF-alpha-mediated p65 phosphorylation preincubated for 2 hrs followed by TNF-alpha stimulation for 20 mins by Western blot analysis. It counts as cell-based. The gist of the method:
as §1

For data set [4], the target named is Ubiquitin-conjugating enzyme E2 D2 (Homo sapiens) (UniProt P62837). Put plainly: Inhibition of UbcH5b (unknown origin) at 2.5 to 10 uM preincubated for 15 mins followed by E1, Ub and ATP addition measured after 40 mins by Western blot analysis.
Chain of Ubiquitin-conjugating enzyme E2 D2 (Homo sapiens) (P62837 whole entry, looked up): as the sequence (P61079 whole entry, looked up) above, with N7H, S11N, D132E, S138A counted along it
A short description of data set [5]: Oral bioavailability in Sprague-Dawley rat at 5 mg/kg via gavage by LC-MS/MS analysis. In kind it is ADME, organism-based. To be noted: in vivo. A digest of the protocol: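 Male Sprague-Dawley rats (about 200‒220 g; n = 6) were fasted overnight and gavaged with 5 mg/kg as a suspension in 0.5% methylcellulose. Blood was taken from the orbital artery at 0.083–24 h into heparin tubes. Plasma was quantified by LC/MS/MS (ESI, MRM), with noncompartmental analysis. Bioavailability was referenced to a 1 mg/kg iv dose. Values are mean ± SD.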

Data set [6] deals with Rattus norvegicus. As to the kind of experiment: Antiarthritic activity in Wistar rat Freund's adjuvant-induced arthritis model assessed as reduction in hind paw swelling at 5 to 20 mg/kg, po qd administered on day 10 to 20 postimmunization measured every 2 to 3 days during compound dosing. It counts as functional, organism-based. A digest of the protocol:
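Adjuvant arthritis was induced by intradermal CFA (0.1 mL) into the base of the left hind paw (day 0), with a boost 10 days later. Rats were dosed orally once daily at 5 or 20 mg/kg from day 10 to day 20, with 10 rats per group. Vehicle controls received 0.3% sodium carboxymethylcellulose. Two blinded observers scored the animals every 2 or 3 days. Data are mean ± S.E.M.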

Data set [7] addresses Ubiquitin-conjugating enzyme E2 D3 (Mus musculus) (UniProt P61079). Put plainly: Inhibition of UbcH5c in mouse b.End3 cells assessed as decrease in TNF-alpha-mediated IkB-alpha phosphorylation at 10 uM preincubated for 2 hrs followed by TNF-alpha stimulation for 20 mins by Western blot analysis. In kind it is cell-based. A digest of the protocol:
as §1

Each structure is given as a SMILES string. Calls of active or inactive are those of the source. The calls are words filed in the database; no cut-off is given here.

In general, bioavailability refers to the share of a dose that reaches the circulation, judged against a reference dose that is usually intravenous. In the case of `C=C1C(=O)O[C@H]2c3c(C)c(OCc4ccccc4Br)cc(C)c3CC[C@@H]12`, in data set [1], the inhibition entry was “inactive”. The inhibition result in data set [2] and in data set [3] was “Dose-dependent effect” in each case. Besides, the inhibition entry in data set [4] and in data set [7] was “Active” each time. The same compound showed a bioavailability in data set [5] of 16.8%. Moreover, the outcome in data set [6] was Active.

For the origin of these results see ChEMBL document CHEMBL4028851, “Discovery of Potent Small-Molecule Inhibitors of Ubiquitin-Conjugating Enzyme UbcH5c from α-Santonin Derivatives” (J Med Chem, 2017).
